Key:
[1] = molecular target: T1, Protein kinase C gamma type (Homo sapiens, UniProt P05129); experiment: Inhibitory activity of 10 uM compound against protein kinase C-gamma using histone as substrate
[2] = molecular target: T2, Protein kinase C beta type (Homo sapiens, UniProt P05771); experiment: Inhibitory concentration against human protein kinase C-betaII using histone as substrate
Target sequence in this assay (P05771 whole entry): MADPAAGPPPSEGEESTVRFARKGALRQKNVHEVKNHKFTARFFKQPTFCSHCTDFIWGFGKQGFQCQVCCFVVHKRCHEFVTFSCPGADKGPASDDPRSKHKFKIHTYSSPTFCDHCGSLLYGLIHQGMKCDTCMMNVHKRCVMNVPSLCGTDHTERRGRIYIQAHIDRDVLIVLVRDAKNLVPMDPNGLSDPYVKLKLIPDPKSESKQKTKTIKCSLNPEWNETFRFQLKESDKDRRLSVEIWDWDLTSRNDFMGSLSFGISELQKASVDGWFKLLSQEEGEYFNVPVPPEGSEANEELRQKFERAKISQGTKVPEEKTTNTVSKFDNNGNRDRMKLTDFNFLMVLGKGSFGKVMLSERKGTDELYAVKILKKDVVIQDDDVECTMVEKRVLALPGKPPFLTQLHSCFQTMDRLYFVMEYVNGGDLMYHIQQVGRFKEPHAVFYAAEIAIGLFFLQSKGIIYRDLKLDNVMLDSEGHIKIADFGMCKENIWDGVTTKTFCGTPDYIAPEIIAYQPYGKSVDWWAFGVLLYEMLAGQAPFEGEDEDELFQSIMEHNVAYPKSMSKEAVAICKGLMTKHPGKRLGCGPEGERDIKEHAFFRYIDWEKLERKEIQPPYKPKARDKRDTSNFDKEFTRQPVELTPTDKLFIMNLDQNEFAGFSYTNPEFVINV

[3] = molecular target: T3, Protein kinase C alpha type (Homo sapiens, UniProt P17252); experiment: Inhibitory activity of 10 uM compound against protein kinase C-alpha using histone as substrate
[4] = molecular target: T1, Protein kinase C gamma type; experiment: Inhibition of protein kinase C-gamma
[5] = molecular target: T2, Protein kinase C beta type; experiment: Inhibition of protein kinase C-betaII at 10 uM
Target sequence in this assay (P05771 2-671 limits assumed): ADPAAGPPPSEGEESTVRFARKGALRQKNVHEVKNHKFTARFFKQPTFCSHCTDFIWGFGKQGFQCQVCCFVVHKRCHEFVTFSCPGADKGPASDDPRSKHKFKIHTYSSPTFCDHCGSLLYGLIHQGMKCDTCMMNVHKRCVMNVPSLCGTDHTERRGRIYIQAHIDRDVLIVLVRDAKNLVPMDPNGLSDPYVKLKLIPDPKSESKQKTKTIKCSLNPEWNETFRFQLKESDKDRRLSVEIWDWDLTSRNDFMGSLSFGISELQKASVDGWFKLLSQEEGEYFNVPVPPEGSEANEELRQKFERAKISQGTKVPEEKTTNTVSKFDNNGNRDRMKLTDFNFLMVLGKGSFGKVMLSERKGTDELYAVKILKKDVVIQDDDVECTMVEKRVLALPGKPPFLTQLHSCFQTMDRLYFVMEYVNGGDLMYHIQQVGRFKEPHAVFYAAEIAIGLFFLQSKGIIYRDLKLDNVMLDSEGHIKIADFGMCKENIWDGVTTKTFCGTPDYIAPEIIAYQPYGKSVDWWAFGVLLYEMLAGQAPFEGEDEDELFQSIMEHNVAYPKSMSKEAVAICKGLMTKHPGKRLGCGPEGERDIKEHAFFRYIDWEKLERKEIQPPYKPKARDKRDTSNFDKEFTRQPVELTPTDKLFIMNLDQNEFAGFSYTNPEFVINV

[6] = molecular target: T3, Protein kinase C alpha type; experiment: Inhibitory concentration against protein kinase C-alpha using histone as substrate
[7] = molecular target: Glycogen synthase kinase-3 beta (Homo sapiens, UniProt P49841); experiment: Effective concentration of compound against glycogen synthase kinase-3 in HEK293 cells; type: functional, cell-based
Outline: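 HEK293 cells exposed to compound; glycogen synthase activity then measured in cell extracts as ¹⁴C-UDP glucose incorporation into glycogen. EC₅₀ averaged from triplicate determinations.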

Sequence of Glycogen synthase kinase-3 beta (P49841 whole entry): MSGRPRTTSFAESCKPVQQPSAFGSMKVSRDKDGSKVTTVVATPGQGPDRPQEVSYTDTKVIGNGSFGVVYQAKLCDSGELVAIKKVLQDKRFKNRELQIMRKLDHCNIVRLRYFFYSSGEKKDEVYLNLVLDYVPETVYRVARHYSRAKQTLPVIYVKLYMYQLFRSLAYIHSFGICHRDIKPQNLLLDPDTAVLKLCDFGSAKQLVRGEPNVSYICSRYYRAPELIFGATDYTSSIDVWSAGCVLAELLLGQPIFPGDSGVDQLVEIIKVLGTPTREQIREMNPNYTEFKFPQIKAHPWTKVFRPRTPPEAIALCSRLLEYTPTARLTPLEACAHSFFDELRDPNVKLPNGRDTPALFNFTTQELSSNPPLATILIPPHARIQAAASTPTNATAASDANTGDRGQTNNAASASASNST

| inhibition [1] [%] | IC50 [2] [nM] | inhibition [3] [%] | IC50 [4] [µM] | inhibition [5] [%] | IC50 [6] [µM] | Structure (SMILES) | EC50 [7] [mM] |
| --- | --- | --- | --- | --- | --- | --- | --- |
| < 50 | 1070 | < 50 |  |  |  | CCn1cc(C2=C(c3cn(CCCO)c4ncccc34)C(=O)NC2=O)c2cccnc21 |  |
|  | 2730 | < 50 | 8.7 |  |  | COc1ccccc1C1=C(c2cn(CCCNC=O)c3ncccc23)C(=O)NC1=O |  |
| < 50 |  | < 50 |  | < 50 |  | O=C1NC(=O)C(c2cn(CCCO)c3ncccc23)=C1c1cccs1 |  |
|  | 240 |  | 2.8 |  | 1.4 | CN(C)CCCn1cc(C2=C(c3cccc4ccccc34)C(=O)NC2=O)c2cccnc21 |  |
| < 50 |  | < 50 |  | < 50 |  | O=C1NC(=O)C(c2cn(CCCO)c3ncccc23)=C1c1ccccn1 |  |
|  | 730 |  | 5.5 |  | 4.4 | O=C1NC(=O)C(c2cn(CCCO)c3ncccc23)=C1c1ccccc1Cl |  |
| < 50 | 1440 | 50 |  |  |  | COc1ccccc1C1=C(c2cn(CCCO)c3ncccc23)C(=O)NC1=O |  |
|  |  |  |  |  |  | [Cl-].[Li+] [CHLOROLITHIUM] | > 3 |
| < 50 | 2380 |  |  |  | 4.5 | O=C1NC(=O)C(c2cn(CCCO)c3ncccc23)=C1c1ccc(F)cc1Cl |  |
|  | 1880 |  | 8.6 |  | 4.7 | COc1ccccc1C1=C(c2cn(CCCNS(C)(=O)=O)c3ncccc23)C(=O)NC1=O |  |
| 50 | 270 |  |  |  | 3.6 | O=C1NC(=O)C(c2cn(CCCO)c3ncccc23)=C1c1cccc2ccccc12 |  |
| 50 | 1850 | 50 |  |  |  | O=C1NC(=O)C(c2cn(CCCO)c3ncccc23)=C1c1ccccc1C(F)(F)F |  |
|  | 890 | < 50 | 6 |  |  | COc1ccccc1C1=C(c2cn(CCCNS(N)(=O)=O)c3ncccc23)C(=O)NC1=O |  |
| < 50 | 1100 | 50 |  |  |  | COc1ccccc1C1=C(c2cn(CCCN)c3ncccc23)C(=O)NC1=O |  |
|  | 1160 |  | 3.6 |  | 4 | CN(C)CCCn1cc(C2=C(c3ccccc3Cl)C(=O)NC2=O)c2cccnc21 |  |

Source: ChEMBL document CHEMBL1146654, “3-(7-Azaindolyl)-4-arylmaleimides as potent, selective inhibitors of glycogen synthase kinase-3” (Bioorg Med Chem Lett, 2004)
